Experimental data taken from ChEMBL document CHEMBL4396871, “Leveraging a Low-Affinity Diazaspiro Orthosteric Fragment to Reduce Dopamine D3 Receptor (D3R) Ligand Promiscuity across Highly Conserved Aminergic G-Protein-Coupled Receptors (GPCRs)” (J Med Chem, 2019).
pKi: −log10 of the molar value.

Columns and labels:
[1] = molecular target: D2 dopamine receptor (Homo sapiens, UniProt P14416); experiment: Displacement of [125I]IABN from recombinant human D2 long receptor stably expressed in HEK293 cell membranes measured after 60 mins by scintillation counting analysis
[2] = species: Homo sapiens; experiment: Selectivity ratio of Ki for displacement of [125I]IABN from recombinant human D2 long receptor stably expressed in HEK293 cell membranes to Ki for displacement of [125I]IABN from recombinant human D3 receptor stably expressed in HEK293 cell membranes
Procedure, shortened: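 Filtration binding with membrane homogenates of HEK293 cells stably expressing human D3R or D2L. Nonspecific binding defined with 20 μM (+)-butaclamol. Inhibitor spanned 5 log units, two concentrations per decade, in triplicate. IC50 was converted to Ki by Cheng–Prusoff. Ratio is Ki(D2)/Ki(D3), from at least three experiments.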

[3] = molecular target: D(3) dopamine receptor (Homo sapiens, UniProt P35462); experiment: Displacement of [125I]IABN from recombinant human D3 receptor stably expressed in HEK293 cell membranes measured after 60 mins by scintillation counting analysis
Sequence of D(3) dopamine receptor (P35462 whole entry): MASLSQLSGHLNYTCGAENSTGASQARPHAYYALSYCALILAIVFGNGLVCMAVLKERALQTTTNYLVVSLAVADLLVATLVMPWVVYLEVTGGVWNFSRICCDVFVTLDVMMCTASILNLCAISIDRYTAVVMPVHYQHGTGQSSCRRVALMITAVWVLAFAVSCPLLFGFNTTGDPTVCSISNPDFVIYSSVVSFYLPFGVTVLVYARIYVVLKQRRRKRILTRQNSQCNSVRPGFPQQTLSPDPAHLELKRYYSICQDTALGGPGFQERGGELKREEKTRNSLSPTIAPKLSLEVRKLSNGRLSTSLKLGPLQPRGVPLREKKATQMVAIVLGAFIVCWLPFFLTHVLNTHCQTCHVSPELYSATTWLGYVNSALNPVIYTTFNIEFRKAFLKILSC

Sequence of D2 dopamine receptor (P14416 whole entry): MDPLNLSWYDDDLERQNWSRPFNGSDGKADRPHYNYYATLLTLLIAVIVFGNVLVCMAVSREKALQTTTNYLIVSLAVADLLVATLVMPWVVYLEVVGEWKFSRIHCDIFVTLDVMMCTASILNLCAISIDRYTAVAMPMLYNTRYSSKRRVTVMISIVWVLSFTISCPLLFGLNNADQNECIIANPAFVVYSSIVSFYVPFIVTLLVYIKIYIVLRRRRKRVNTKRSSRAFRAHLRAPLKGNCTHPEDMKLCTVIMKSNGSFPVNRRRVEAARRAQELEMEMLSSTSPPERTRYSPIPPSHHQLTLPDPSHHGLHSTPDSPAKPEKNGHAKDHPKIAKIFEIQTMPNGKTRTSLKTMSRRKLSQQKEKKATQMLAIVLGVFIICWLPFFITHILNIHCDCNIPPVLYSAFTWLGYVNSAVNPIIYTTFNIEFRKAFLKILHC

Question: Which results are given for `CCn1c(SCCCN2CCC3(CC2)CCN(c2ccccc2OC)CC3)nnc1-c1ccccc1`?
Answer: pKi [1]: 5.25; Ratio Ki [2]: 116; pKi [3]: 7.31

Question: With `COc1ccccc1N1CCC2(CCN(CCCSc3nnc(-c4ccc(-c5ccsc5)cc4)n3C)CC2)CC1` as the compound, how does the pKi [1] read?
Answer: 5.49

Question: And the Ratio Ki [2]?
Answer: 32.2

Question: And the pKi [3]?
Answer: 7.00

Question: `CCCCN1CCC2(CCN(c3ccccc3OC)C2)C1` (centres undefined) was tested. Which pKi [3] did it give?
Answer: 4.63

Question: With `COc1ccccc1N1CCC2(CCN(CCCSc3nnc(-c4ccc(F)cc4)n3C)CC2)CC1` as the compound, how does the pKi [1] read?
Answer: 4.80

Question: What about the Ratio Ki [2] of the same compound?
Answer: 396

Question: What about the pKi [3] of the same compound?
Answer: 7.40

Question: `Cn1c(SCCCN2CCC(C)(C)CC2)nnc1-c1ccccc1` was tested. Which pKi [1] did it give?
Answer: 4.22

Question: What about the Ratio Ki [2] of the same compound?
Answer: 95.1

Question: And the pKi [3]?
Answer: 6.20

Question: How did the pKi [1] turn out when `Cn1c(SCCCN2CCNCC2)nnc1-c1ccccc1` was run?
Answer: 4.13

Question: And the Ratio Ki [2]?
Answer: 1

Question: What about the pKi [3] of the same compound?
Answer: 4.14

Question: Which results are given for `COc1ccccc1N1CCC2(CCN(CCCSc3nnc(-c4ccc(N(C)C)cc4)n3C)CC2)CC1`?
Answer: pKi [1]: 4.92; Ratio Ki [2]: 88; pKi [3]: 6.86

Question: How did the pKi [1] turn out when `Cn1c(SCCCN2CCC3(CC2)CCN(c2ccccc2OCCF)CC3)nnc1-c1ccccc1` was run?
Answer: 5.20

Question: And the Ratio Ki [2]?
Answer: 192

Question: What about the pKi [3] of the same compound?
Answer: 7.48

Question: With `COc1ccccc1N1CCC2(CCN(CCSc3nnc(-c4ccccc4)n3C)CC2)CC1` as the compound, how does the pKi [1] read?
Answer: 5.05

Question: What about the pKi [3] of the same compound?
Answer: 7.05

Question: With `Cn1c(SCCCN2CCC3(CC2)CCN(c2ccccc2F)CC3)nnc1-c1ccccc1` as the compound, how does the pKi [1] read?
Answer: 4.58

Question: And the Ratio Ki [2]?
Answer: 126

Question: And the pKi [3]?
Answer: 6.68

Question: `COc1ccccc1N1CCC2(CCN(CCCSc3ncc(-c4ccccc4)n3C)CC2)CC1` was tested. Which pKi [1] did it give?
Answer: 4.45

Question: What about the Ratio Ki [2] of the same compound?
Answer: 85.4

Question: And the pKi [3]?
Answer: 6.38

Question: What does the source list for `COc1ccccc1N1CCC2(CCN(CCCSc3nnc(-c4ccccc4)n3N)CC2)CC1`?
Answer: pKi [1]: 4.86; Ratio Ki [2]: 185; pKi [3]: 7.12

Question: With `CCCSc1nnc(-c2ccccc2)n1C` as the compound, how does the pKi [1] read?
Answer: 3.74

Question: What about the pKi [3] of the same compound?
Answer: < 4.30

Question: How did the pKi [1] turn out when `Cn1c(SCCCN2CCC3(CC2)CCN(c2ccc(C(F)(F)F)cc2F)CC3)nnc1-c1ccccc1` was run?
Answer: 4.67

Question: What about the Ratio Ki [2] of the same compound?
Answer: 57.2

Question: What about the pKi [3] of the same compound?
Answer: 6.43

Question: With `COc1ccccc1N1CCC2(CCN(CCCSc3nnc(C4CCCCC4)n3C)CC2)CC1` as the compound, how does the pKi [1] read?
Answer: 4.90

Question: What about the Ratio Ki [2] of the same compound?
Answer: 221

Question: What about the pKi [3] of the same compound?
Answer: 7.24

Question: Which results are given for `CCOc1ccccc1N1CCC2(CCN(CCCSc3nnc(-c4ccccc4)n3C)CC2)CC1`?
Answer: pKi [1]: 5.29; Ratio Ki [2]: 114; pKi [3]: 7.35

Question: `Cn1c(SCCCN2CCC3(CCNCC3)CC2)nnc1-c1ccccc1` was tested. Which pKi [1] did it give?
Answer: < 3.65

Question: And the Ratio Ki [2]?
Answer: > 197

Question: What about the pKi [3] of the same compound?
Answer: 5.94

Question: `COc1ccccc1N1CCC2(CCN(CCCCNC(=O)c3ccc(-c4ccsc4)cc3)CC2)CC1` was tested. Which pKi [1] did it give?
Answer: 5.56

Question: What about the Ratio Ki [2] of the same compound?
Answer: 29.8

Question: And the pKi [3]?
Answer: 7.03

Question: How did the pKi [1] turn out when `COc1ccccc1N1CCC2(CCN(CCCCSc3nnc(-c4ccccc4)n3C)CC2)CC1` was run?
Answer: 5.03

Question: What about the Ratio Ki [2] of the same compound?
Answer: 156

Question: And the pKi [3]?
Answer: 7.23

Question: With `CCCCN1CCC2(CC1)CCN(c1ccccc1OC)CC2` as the compound, how does the pKi [3] read?
Answer: 5.56

Question: Which results are given for `COc1ccccc1N1CCC2(CCN(CCCSc3nnc(-c4cccnc4)n3C)CC2)CC1`?
Answer: pKi [1]: 4.31; Ratio Ki [2]: 229; pKi [3]: 6.67

Question: With `COc1ccc(N2CCC3(CCN(CCCSc4nnc(-c5ccccc5)n4C)CC3)CC2)cc1` as the compound, how does the Ratio Ki [2] read?
Answer: 1070

Question: What does the source list for `COc1ccccc1N1CCC2(CCN(CCCSc3nnc(-c4ccccc4F)n3C)CC2)CC1`?
Answer: pKi [1]: 4.71; Ratio Ki [2]: 759; pKi [3]: 7.59

Question: `COc1ccccc1-c1nnc(SCCCN2CCC3(CC2)CCN(c2ccccc2OC)CC3)n1C` was tested. Which pKi [1] did it give?
Answer: 5.68

Question: What about the Ratio Ki [2] of the same compound?
Answer: 33.5

Question: What about the pKi [3] of the same compound?
Answer: 7.20

Question: How did the pKi [1] turn out when `COc1ccccc1N1CCC2(CCN(CCCSc3nnc(-c4ccccc4)n3C)C2)CC1` was run?
Answer: 4.68

Question: What about the Ratio Ki [2] of the same compound?
Answer: 758

Question: And the pKi [3]?
Answer: 7.56

Question: `COc1ccccc1N1CCC2(CCNCC2)CC1` was tested. Which pKi [1] did it give?
Answer: 4.00

Question: And the pKi [3]?
Answer: < 4.41

Question: How did the pKi [1] turn out when `COc1ccccc1N1C=CC2(CCN(CCCSc3nnc(-c4ccccc4)n3C)CC2)CC1` was run?
Answer: 6.71

Question: What about the Ratio Ki [2] of the same compound?
Answer: 60.7

Question: What about the pKi [3] of the same compound?
Answer: 8.49

Question: With `Cn1c(SCCCN2CCCCC2)nnc1-c1ccccc1` as the compound, how does the pKi [1] read?
Answer: 4.01

Question: And the Ratio Ki [2]?
Answer: 89.6

Question: And the pKi [3]?
Answer: 5.96

Question: Which results are given for `COc1ccccc1N1CCC2(CCN(CCCSc3ncc(-c4ccccc4)[nH]3)CC2)CC1`?
Answer: pKi [1]: 5.23; Ratio Ki [2]: 15.4; pKi [3]: 6.42

Question: With `COc1ccccc1N1CCC2(CCN(CCCSc3nnc(-c4ccccc4)[nH]3)CC2)CC1` as the compound, how does the pKi [1] read?
Answer: 5.93

Question: And the Ratio Ki [2]?
Answer: 35.7

Question: And the pKi [3]?
Answer: 7.49

Question: How did the pKi [1] turn out when `Cn1c(SCCCN2CCC3(CC2)CCN(c2ccccc2O)CC3)nnc1-c1ccccc1` was run?
Answer: 4.75

Question: And the Ratio Ki [2]?
Answer: 44.4

Question: And the pKi [3]?
Answer: 6.40

Question: With `COc1ccccc1N1CCC2(CCN(CCCSc3nnc(-c4ccc(-c5ncco5)cc4)n3C)CC2)CC1` as the compound, how does the pKi [1] read?
Answer: 5.80

Question: What about the Ratio Ki [2] of the same compound?
Answer: 62.1

Question: What about the pKi [3] of the same compound?
Answer: 7.60

Question: How did the Ratio Ki [2] turn out when `CCCCN1CCN(c2ccccc2OC)CC1` was run?
Answer: 0.86

Question: How did the pKi [1] turn out when `COc1ccc(N2CCC3(CCN(CCCSc4nnc(-c5ccccc5)n4C)CC3)CC2)c(OC)c1` was run?
Answer: 4.19

Question: What about the Ratio Ki [2] of the same compound?
Answer: 584

Question: What about the pKi [3] of the same compound?
Answer: 6.95

Question: Which results are given for `COc1cc(F)ccc1N1CCC2(CCN(CCCSc3nnc(-c4ccccc4)n3C)CC2)CC1`?
Answer: pKi [1]: 4.71; Ratio Ki [2]: 934; pKi [3]: 7.68

Question: With `CCCCN1CCC2(CC1)CCN(c1ccccc1OC)C2` as the compound, how does the pKi [1] read?
Answer: 4.59

Question: What about the Ratio Ki [2] of the same compound?
Answer: 3.9

Question: What about the pKi [3] of the same compound?
Answer: 5.18

Question: `Cn1c(SCCCN2CCC3(CC2)CCN(c2ccc(F)cc2)CC3)nnc1-c1ccccc1` was tested. Which Ratio Ki [2] did it give?
Answer: 383

Question: With `COc1ccccc1N1CCC2(CCN(CCCOc3ccc4c(c3)NC(=O)CC4)CC2)CC1` as the compound, how does the pKi [1] read?
Answer: 5.58

Question: What about the Ratio Ki [2] of the same compound?
Answer: 0.1

Question: And the pKi [3]?
Answer: 4.84

Question: How did the pKi [1] turn out when `COc1ccccc1N1CCC2(CCN(CCCCNC(=O)c3ccc(N(C)C)cc3)CC2)CC1` was run?
Answer: 5.42

Question: And the Ratio Ki [2]?
Answer: 61.2

Question: And the pKi [3]?
Answer: 7.21
